Source: ChEMBL document CHEMBL3232799, “Design, synthesis and biological evaluation of new 5-nitro benzimidazole derivatives as AT1 antagonists with anti-hypertension activities” (Bioorg Med Chem, 2014)
Active and inactive are the calls of the source. The calls are words filed in the database; no cut-off is given here.

Key:
[1] = Displacement of [125I]-angiotensin 2 from angiotensin AT1 receptor in VSMC of Sprague-Dawley rat thoracic aorta after 60 mins by gamma-counting; assay type: tissue-based
Summary of the method: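 VSMCs explant-cultured from SD rat thoracic aorta (collagenase digestion, DMEM + 15% FBS), passages 3-7. Cells incubated with 0.1 nM 125I-angiotensin II plus compound (final 1e-6 to 1e-12 M), 60 min, 37°C. Nonspecific binding defined with 1 µM AII. Cells washed with PBS, lysed in 0.1 M NaOH, gamma-counted. IC50 from regression of displacement curves; Ki = IC50/(1+[L]/Kd).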

Rattus norvegicus [2] = experiment: Antihypertensive activity in spontaneous hypersensitive […] rat model assessed as reduction of blood pressure at 5 mg/kg, po measured after 4 to 5 hrs; assay type: functional
Summary of the method: (§1)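 Spontaneously hypertensive rats (250-300 g), randomized into groups of 10. Compound suspended in 0.5% sodium carboxymethyl cellulose, oral dosing at 5 and 10 mg/kg; vehicle-only negative control and losartan 10 mg/kg positive control. Mean blood pressure recorded under sodium pentobarbital anesthesia (40 mg/kg, i.p.). Significance versus control at p < 0.05 or 0.01.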

Rattus norvegicus [3] = experiment: Antihypertensive activity in spontaneous hypersensitive […] rat model assessed as reduction of blood pressure at 10 mg/kg, po measured after 4 to 5 hrs; assay type: functional; summary of the method: as §1
Rattus norvegicus [4] = experiment: Antihypertensive activity in renal hypersensitive Sprague-Dawley rat model assessed as reduction of blood pressure at 5 to 10 mg/kg, po measured for 1 to 24 hrs; assay type: functional, organism-based
Summary of the method: (§2)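 Renal hypertension induced in Sprague-Dawley rats (250-350 g) by complete ligation of the left renal artery under sodium pentobarbital (40 mg/kg); rats with SBP above 160 mmHg used. Groups of 10. Compound suspended in 0.5% sodium carboxymethyl cellulose and given orally at 5 and 10 mg/kg; vehicle control and losartan 10 mg/kg. Mean blood pressure measured under pentobarbital (40 mg/kg, i.p.) anesthesia.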

Rattus norvegicus [5] = experiment: Antihypertensive activity in spontaneous hypersensitive […] rat model assessed as duration of reduction of blood pressure at 5 to 10 mg/kg, po; assay type: functional; conditions: dose mg/kg 5-10; summary of the method: as §1
Rattus norvegicus [6] = experiment: Antihypertensive activity in spontaneous hypersensitive […] rat model assessed as reduction of blood pressure at 10 mg/kg, po measured for 1 to 24 hrs; assay type: functional; summary of the method: as §1
Rattus norvegicus [7] = experiment: Antihypertensive activity in renal hypersensitive Sprague-Dawley rat model assessed as reduction of blood pressure at 10 mg/kg, po measured for 1 to 24 hrs; assay type: functional, organism-based; set-up: dose 10 mg/kg; summary of the method: as §2
Rattus norvegicus [8] = experiment: Antihypertensive activity in spontaneous hypersensitive […] rat model assessed as reduction of blood pressure at <5 to 10 mg/kg, po measured for 1 to 24 hrs; assay type: functional, organism-based; set-up: dose 10 mg/kg; summary of the method: as §1

SMILES	IC50 [1]	Ki [1]	Activity (Rattus norvegicus [2])	Activity (Rattus norvegicus [3])	Activity (Rattus norvegicus [4])	Time (Rattus norvegicus [5])	Activity (Rattus norvegicus [6])	Activity (Rattus norvegicus [7])	Activity (Rattus norvegicus [8])
CCCCc1nc2cc([N+](=O)[O-])ccc2n1Cc1cccc2c1ccn2-c1ccccc1C(=O)O	1.03 nM	0.97 nM	30 mmHg	41 mmHg	Active	24 h			
CCCCc1nc2cc([N+](=O)[O-])ccc2n1Cc1ccc2c(ccn2-c2ccccc2C(=O)O)c1	5.11 nM	4.89 nM					32 mmHg	Active	
CCc1nc2cc([N+](=O)[O-])ccc2n1Cc1cccc2c1ccn2-c1ccccc1C(=O)O	4.12 nM	3.04 nM					30 mmHg	Active	
CCCCc1nc(Cl)c(CO)n1Cc1ccc(-c2ccccc2-c2nnn[nH]2)cc1 [LOSARTAN]	3.54 nM	2.53 nM					31 mmHg	Active	
CCCc1nc2cc([N+](=O)[O-])ccc2n1Cc1ccc2c(ccn2-c2ccccc2C(=O)O)c1	3.32 nM	2.22 nM					28 mmHg	Active	
CCCCCc1nc2cc([N+](=O)[O-])ccc2n1Cc1cccc2c1ccn2-c1ccccc1C(=O)O	15.7 nM	13.4 nM			inactive				inactive
CCCc1nc2cc([N+](=O)[O-])ccc2n1Cc1cccc2c1ccn2-c1ccccc1C(=O)O	5.43 nM	4.23 nM			inactive				inactive
